Format in all cases: cell-based
The target of assay [1] is T1, Urokinase-type plasminogen activator/surface receptor (Homo sapiens, UniProt P00749+Q03405). Kind of assay: Inhibition of [125I]-labelled urokinase-type plasminogen activator binding to uPAR in human DU-145 cells by radioligand competition binding assay.
For assay [2], the target named is T1, Urokinase-type plasminogen activator/surface receptor. Put plainly: Inhibition of high molecular weight fluorescent labelled urokinase-type plasminogen activator binding to uPAR in PMA-stimulated human U937 cells at 100 uM preincubated for 30 mins by flow cytometry. To be noted: U-937. In a few lines: (§1)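 U-937 cells were stimulated with 100 nM PMA (final) for 7–8 h at 37 °C, then resuspended at 1 × 10⁶ cells/mL in cold PBS (1 mM CaCl₂, MgCl₂) with 0.1% BSA, pH 7.4. Cells were pre-incubated with antagonist on ice for 30 min, then given 40 nM Alexa-488-HMW-uPA. After washing, cell fluorescence was read by dual-colour flow cytometry as % of the no-compound control; mean ± SD, n = 3.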

Assay [3] has the same target. Kind of assay: Inhibition of high molecular weight fluorescent labelled urokinase-type plasminogen activator binding to uPAR in PMA-stimulated human U937 cells at 10 uM preincubated for 30 mins by flow cytometry. Conditions: U-937. In a few lines:
as §1

The target is the same in assay [4]. Kind of assay: Inhibition of high molecular weight fluorescent labelled urokinase-type plasminogen activator binding to uPAR in PMA-stimulated human U937 cells at 10 nM preincubated for 30 mins by flow cytometry. To be noted: U-937. In a few lines:
as §1

Assay [5] has the same target. Kind of assay: Inhibition of high molecular weight fluorescent labelled urokinase-type plasminogen activator binding to uPAR in PMA-stimulated human U937 cells at 100 nM preincubated for 30 mins by flow cytometry. Conditions: U-937. In a few lines: as §1

The structures appear in SMILES notation. Activity calls are given as the source filed them. The rule behind the calls is not given here. Residues, ends and D or L forms follow the SMILES beside them.

In ChEMBL document CHEMBL1765005, “Small molecule antagonists of the urokinase (uPA): urokinase receptor (uPAR) interaction with high reported potencies show only weak effects in cell-based competition assays employing the native uPAR ligand” (Bioorg Med Chem, 2011) one finds IC50 and inhibition data, which are given here for three compounds.

With `CC(=O)N[C@@H](Cc1c[nH]c2ccccc12)C(=O)Nc1cccc(-c2ccc(C(=O)N[C@@H](Cc3ccccc3)C(=O)O)cc2)c1`, the IC50 in assay [1] came to 0.8 nM. The inhibition entry in assay [2] and in assay [3] was “inactive” in each case.

Turning to `N=C(N)NCCC[C@H](NC(=O)CNC(=O)[C@@H](N)CCC(=O)O)C(=O)CCl` (HELM PEPTIDE1{E.G.R.[ClC[*:1]]}$$$$V2.0), the inhibition turned out to be 80% in assay [4] and 90% in assay [5].

Regarding `C#CCNCC(=O)N(CC(=O)N(CC(N)=O)CC(=O)NC(c1ccc(OC)cc1)c1ccc(OC)cc1)c1ccc2ccccc2c1`, the inhibition in assay [2] came to 50%; in assay [3], 60%.
